{"data": "Experimental data of several laboratories", "target": "Activin receptor type-2A (ACVR2A, Homo sapiens, UniProt P27037)", "note": "Each line is one published result; the experiments were not run side by side."}
{"observed": "cell-free assay", "method": "competition with immobilised ligand", "concentration": "1 µM", "measurement": "remaining binding", "result": "92.9%", "Compound": "COc1cccc(CNC(=O)c2nc3scc(COCc4ccc(C(=O)O)cc4)c3c(=O)[nH]2)c1"}
{"observed": "thermal stability", "method": "DSF", "concentration": "10 µM", "measurement": "ΔTm", "result": "0.1 °C", "Compound": "CCN1CCC2(CC1)NC(=O)c1c(c3ccc(Cl)c(Cl)c3n1C)C2C#N (racemic)"}
{"observed": "cell-free assay", "concentration": "20 µM", "measurement": "remaining signal", "result": "45%", "Compound": "Nc1ncnc2occ(-c3ccc(NC(=O)Nc4cc(C(F)(F)F)ccc4F)cc3)c12"}
{"observed": "thermal stability", "method": "DSF", "concentration": "10 µM", "measurement": "ΔTm", "result": "2.7 °C", "Compound": "Cn1c2c(Cl)c(Cl)ccc2c2cc[nH]c(=O)c21"}
{"observed": "enzyme activity", "mode": "inhibitor", "concentration": "1 µM", "measurement": "activity vs control", "result": "93%", "Compound": "Cc1ccc(C(=O)NCc2ccsc2)cc1C#Cc1cn(C(C)C)c2ncnc(N)c12"}
{"observed": "enzyme activity", "mode": "inhibitor", "method": "radiometric", "concentration": "1 µM", "measurement": "remaining activity", "result": "74%", "Compound": "CC(C)(C)c1nc2c(s1)c1nc(N)ncc1c1ccc(NS(=O)(=O)c3c(F)cccc3F)c(F)c12"}
{"observed": "cell-free assay", "method": "competition with immobilised ligand", "concentration": "1 µM", "measurement": "remaining binding", "result": "98%", "Compound": "CCC(=O)N[C@H]1CC[C@@H](C(=O)N(C)c2ccc(-c3nc4ccccc4o3)cc2)C1"}
{"observed": "enzyme activity", "mode": "inhibitor", "concentration": "1 µM", "measurement": "inhibition", "result": "7%", "Compound": "CN1CC(Oc2cnc(C#N)cc2-c2ccn3nc(NC(=O)C4CC4)cc3c2)C1"}
{"observed": "enzyme activity", "mode": "inhibitor", "method": "radiometric", "concentration": "1 µM", "measurement": "remaining activity", "result": "9%", "Compound": "CC(C)(C)c1nc(-c2cccc(NS(=O)(=O)c3c(F)cccc3F)c2F)c(-c2ccnc(N)n2)s1"}
{"observed": "enzyme activity", "concentration": "23.5 nM", "measurement": "remaining activity", "result": "86%", "Compound": "Cc1ccc(C(=O)Nc2ccc(CN3CCN(C)CC3)c(C(F)(F)F)c2)cc1C#Cc1cnc2cccnn12"}
{"observed": "thermal stability", "method": "DSF", "concentration": "10 µM", "measurement": "ΔTm", "result": "0.6 °C", "Compound": "Cn1c2c(Cl)c(Cl)ccc2c2cc(N)[nH]c(=O)c21"}
{"observed": "enzyme activity", "mode": "inhibitor", "concentration": "1 µM", "measurement": "remaining activity", "result": "94%", "Compound": "COc1cc(Cl)c(C(=O)N[C@@H](CN[C@H]2CC[C@@H](N)CC2)Cc2ccc(C#N)cc2)cc1-c1ccc(CN[C@H](C)c2ccc(C)cc2)o1"}
